# Assay results taken from ChEMBL document CHEMBL1122046, “Quaternary heterocyclylamino beta-lactams: a generic alternative to the classical acylamino side chain” (1982).
# Experiments:
# Assay type in all cases: functional
# Proteus mirabilis = test: Minimum inhibitory concentration against aerobic organism Proteus mirabilis strain 2830
# How it was run: (§1)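 Agar-dilution MIC in µg/mL against aerobic bacterial strains on tryptocase soy agar, with inoculum applied as spots. Most series used 10^5 cfu per spot, and a later series used 10^4 cfu per spot. In some tables, footnoted strains were instead tested on Mueller-Hinton or nutrient agar. β-Lactamase-producing strains are flagged.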
# Streptococcus pyogenes = test: Minimum inhibitory concentration against aerobic organism Streptococcus pyogenes strain 3124; how it was run: as §1
# Enterobacter cloacae = test: Minimum inhibitory concentration against aerobic organism Enterobacter cloacae strain 2646; how it was run: as §1
# Klebsiella aerogenes = test: Minimum inhibitory concentration against aerobic organism Enterobacter aerogenes strain 2906; how it was run: as §1
# Enterococcus faecalis = test: Minimum inhibitory concentration against aerobic organism Streptococcus faecalis strain 2864; how it was run: as §1
# Morganella morganii = test: Minimum inhibitory concentration against aerobic organism Morganella morganii strain 2833; how it was run: as §1
# Serratia marcescens = test: Minimum inhibitory concentration against aerobic organism Serratia marcescens strain 2852; how it was run: as §1
# Escherichia coli = test: MIC against aerobic organism Escherichia coli strain 2891; how it was run: as §1
# Shigella = test: Minimum inhibitory concentration against aerobic organism Shigella species strain 2880; how it was run: as §1
# Proteus vulgaris = test: Minimum inhibitory concentration against aerobic organism Proteus vulgaris strain 2829; how it was run: as §1
# Pseudomonas aeruginosa = test: Minimum inhibitory concentration against aerobic organism Pseudomonas aeruginosa strain 2835; how it was run: as §1
# Staphylococcus aureus = test: Minimum inhibitory concentration against aerobic organism Staphylococcus aureus strain 2868; how it was run: as §1
# [1] = Minimum inhibitory concentration against aerobic organism Salmonella schottmuelleri strain 2837; how it was run: as §1
# Klebsiella pneumoniae = test: Minimum inhibitory concentration against aerobic organism Klebsiella pneumoniae strain 2882; how it was run: as §1
# [2] = Proteus mirabilis, read-out: MIC
# [3] = Streptococcus pyogenes, read-out: MIC
# [4] = Enterobacter cloacae, read-out: MIC
# [5] = Klebsiella aerogenes, read-out: MIC
# [6] = Morganella morganii, read-out: MIC
# [7] = Serratia marcescens, read-out: MIC
# [8] = Escherichia coli, read-out: MIC
# [9] = Proteus vulgaris, read-out: MIC
# [10] = Staphylococcus aureus, read-out: MIC
# [11] = Klebsiella pneumoniae, read-out: MIC
SMILES,MIC (Proteus mirabilis; [2]),MIC (Streptococcus pyogenes; [3]),MIC (Enterobacter cloacae; [4]),MIC (Klebsiella aerogenes; [5]),MIC (Enterococcus faecalis),MIC (Morganella morganii; [6]),MIC (Serratia marcescens; [7]),MIC (Escherichia coli; [8]),"MIC (Shigella; Shigella, read-out: MIC)",MIC (Proteus vulgaris; [9]),MIC (Pseudomonas aeruginosa),MIC (Staphylococcus aureus; [10]),"MIC ([1]; Salmonella, read-out: MIC)",MIC (Klebsiella pneumoniae; [11]),other results
CC1=C(C(=O)[O-])N2C(=O)[C@@H](Nc3cc[n+](Cc4ccccc4)cc3)[C@H]2SC1,> 128 µg/mL,0.06 µg/mL,64 µg/mL,128 µg/mL,128 µg/mL,> 128 µg/mL,> 128 µg/mL,4 µg/mL,2 µg/mL,> 128 µg/mL,> 128 µg/mL,64 µg/mL,0.5 µg/mL,32 µg/mL,–
Cc1c[n+](C)ccc1N[C@@H]1C(=O)N2C(C(=O)[O-])=C(CSc3nnnn3C)CS[C@H]12,16 µg/mL,32 µg/mL,16 µg/mL,8 µg/mL,> 128 µg/mL,16 µg/mL,> 128 µg/mL,8 µg/mL,16 µg/mL,1 µg/mL,> 128 µg/mL,> 128 µg/mL,128 µg/mL,16 µg/mL,–
C[n+]1ccccc1NC(C(=O)NC1C(=O)N2C1SC(C)(C)[C@@H]2C(=O)[O-])c1ccccc1 (some centres not stated),–,< 0.39 µg/mL,> 100 µg/mL,–,12.5 µg/mL,–,–,> 100 µg/mL,25 µg/mL,–,–,3.12 µg/mL,12.5 µg/mL,> 100 µg/mL,–
COC(=O)c1ccc(NC2C(=O)N3C(C(=O)[O-])=C(CSc4nnnn4C)CSC23)[n+](C)c1 (configuration not stated),> 128 µg/mL,16 µg/mL,> 128 µg/mL,> 128 µg/mL,> 128 µg/mL,> 128 µg/mL,> 128 µg/mL,> 128 µg/mL,> 128 µg/mL,> 128 µg/mL,> 128 µg/mL,> 128 µg/mL,128 µg/mL,> 128 µg/mL,–
Cn1nnnc1SCC1=C(C(=O)[O-])N2C(=O)C(Nc3cccc[n+]3C)C2SC1 (configuration not stated),128 µg/mL,32 µg/mL,> 128 µg/mL,16 µg/mL,> 128 µg/mL,> 128 µg/mL,> 128 µg/mL,64 µg/mL,32 µg/mL,0.5 µg/mL,> 128 µg/mL,> 128 µg/mL,> 128 µg/mL,128 µg/mL,–
COC[n+]1ccc(N[C@@H]2C(=O)N3C(C(=O)[O-])=C(CSc4nnnn4C)CS[C@H]23)cc1,64 µg/mL,0.125 µg/mL,32 µg/mL,64 µg/mL,> 128 µg/mL,> 128 µg/mL,> 128 µg/mL,0.125 µg/mL,0.5 µg/mL,< 0.06 µg/mL,> 128 µg/mL,16 µg/mL,1 µg/mL,1 µg/mL,–
Cn1nnnc1SCC1=C(C(=O)[O-])N2C(=O)[C@@H](Nc3cc[n+](C)cc3)[C@H]2SC1 (stereo in doubt; 15a),–,–,–,–,–,–,–,–,–,–,–,–,–,–,MIC (Proteus mirabilis): 8 µg/mL; MIC (Streptococcus pyogenes): 2 µg/mL; MIC (Enterobacter cloacae): 1 µg/mL; MIC (Klebsiella aerogenes): 0.5 µg/mL; MIC (Morganella morganii): 4 µg/mL; MIC (Serratia marcescens): 1 µg/mL; MIC (Escherichia coli): 0.5 µg/mL; MIC (Shigella): 1 µg/mL; MIC (Proteus vulgaris): 0.25 µg/mL; MIC (Staphylococcus aureus): 64 µg/mL; MIC [1]: 8 µg/mL; MIC (Klebsiella pneumoniae): 8 µg/mL

# Second part, led by results:
MIC (Proteus mirabilis; [2]),MIC (Streptococcus pyogenes; [3]),MIC (Enterobacter cloacae; [4]),MIC (Klebsiella aerogenes; [5]),MIC (Enterococcus faecalis),MIC (Morganella morganii; [6]),MIC (Serratia marcescens; [7]),MIC (Escherichia coli; [8]),"MIC (Shigella; Shigella, read-out: MIC)",MIC (Proteus vulgaris; [9]),MIC (Pseudomonas aeruginosa),MIC (Staphylococcus aureus; [10]),"MIC ([1]; Salmonella, read-out: MIC)",MIC (Klebsiella pneumoniae; [11]),SMILES,other results
–,–,0.5 µg/mL,–,128 µg/mL,–,–,0.5 µg/mL,< 0.06 µg/mL,–,–,> 128 µg/mL,< 0.06 µg/mL,0.5 µg/mL,CC1(C)SC2C(Nc3cc[n+](COCC(Cl)(Cl)Cl)cc3)C(=O)N2[C@H]1C(=O)[O-] (some centres not stated),–
64 µg/mL,< 0.06 µg/mL,0.125 µg/mL,8 µg/mL,> 128 µg/mL,32 µg/mL,64 µg/mL,< 0.06 µg/mL,< 0.06 µg/mL,< 0.06 µg/mL,> 128 µg/mL,2 µg/mL,< 0.06 µg/mL,0.125 µg/mL,Cn1nnnc1SCC1=C(C(=O)[O-])N2C(=O)[C@@H](Nc3cc[n+](COCC(Cl)(Cl)Cl)cc3)[C@H]2SC1,–
–,0.25 µg/mL,4 µg/mL,–,128 µg/mL,–,–,4 µg/mL,0.25 µg/mL,–,–,64 µg/mL,0.125 µg/mL,16 µg/mL,CC1(C)SC2C(Nc3cc[n+](Cc4ccccc4)cc3)C(=O)N2[C@H]1C(=O)[O-] (some centres not stated),–
> 128 µg/mL,–,4 µg/mL,16 µg/mL,128 µg/mL,> 128 µg/mL,> 128 µg/mL,0.5 µg/mL,< 0.06 µg/mL,0.125 µg/mL,> 128 µg/mL,4 µg/mL,< 0.06 µg/mL,< 0.06 µg/mL,CC(=O)OCC1=C(C(=O)[O-])N2C(=O)[C@@H](Nc3cc[n+](Cc4ccccc4)cc3)[C@H]2SC1,–
